According to ChEMBL document CHEMBL4028905, “A Unique Approach to Design Potent and Selective Cyclic Adenosine Monophosphate Response Element Binding Protein, Binding Protein (CBP) Inhibitors” (J Med Chem, 2017):
pIC50: −log10 of the molar value. The source made the active and inactive calls. The calls are words filed in the database; no cut-off is given here.

Columns and labels:
CREB-binding protein [1] = molecular target: T1, CREB-binding protein (Homo sapiens, UniProt Q92793); assay: Inhibition of His tagged recombinant CBP (unknown origin) by TR-FRET assay
Outline: (§1)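 Recombinant His-tagged bromodomains purified by Ni affinity, tag removed with thrombin, checked by mass spectrometry. Assay is TR-FRET competition against a biotinylated small-molecule ligand. Normalized inhibition vs concentration fit to 4-parameter Hill equation; […] for optimization.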
Target sequence in this assay (Q92793 whole entry): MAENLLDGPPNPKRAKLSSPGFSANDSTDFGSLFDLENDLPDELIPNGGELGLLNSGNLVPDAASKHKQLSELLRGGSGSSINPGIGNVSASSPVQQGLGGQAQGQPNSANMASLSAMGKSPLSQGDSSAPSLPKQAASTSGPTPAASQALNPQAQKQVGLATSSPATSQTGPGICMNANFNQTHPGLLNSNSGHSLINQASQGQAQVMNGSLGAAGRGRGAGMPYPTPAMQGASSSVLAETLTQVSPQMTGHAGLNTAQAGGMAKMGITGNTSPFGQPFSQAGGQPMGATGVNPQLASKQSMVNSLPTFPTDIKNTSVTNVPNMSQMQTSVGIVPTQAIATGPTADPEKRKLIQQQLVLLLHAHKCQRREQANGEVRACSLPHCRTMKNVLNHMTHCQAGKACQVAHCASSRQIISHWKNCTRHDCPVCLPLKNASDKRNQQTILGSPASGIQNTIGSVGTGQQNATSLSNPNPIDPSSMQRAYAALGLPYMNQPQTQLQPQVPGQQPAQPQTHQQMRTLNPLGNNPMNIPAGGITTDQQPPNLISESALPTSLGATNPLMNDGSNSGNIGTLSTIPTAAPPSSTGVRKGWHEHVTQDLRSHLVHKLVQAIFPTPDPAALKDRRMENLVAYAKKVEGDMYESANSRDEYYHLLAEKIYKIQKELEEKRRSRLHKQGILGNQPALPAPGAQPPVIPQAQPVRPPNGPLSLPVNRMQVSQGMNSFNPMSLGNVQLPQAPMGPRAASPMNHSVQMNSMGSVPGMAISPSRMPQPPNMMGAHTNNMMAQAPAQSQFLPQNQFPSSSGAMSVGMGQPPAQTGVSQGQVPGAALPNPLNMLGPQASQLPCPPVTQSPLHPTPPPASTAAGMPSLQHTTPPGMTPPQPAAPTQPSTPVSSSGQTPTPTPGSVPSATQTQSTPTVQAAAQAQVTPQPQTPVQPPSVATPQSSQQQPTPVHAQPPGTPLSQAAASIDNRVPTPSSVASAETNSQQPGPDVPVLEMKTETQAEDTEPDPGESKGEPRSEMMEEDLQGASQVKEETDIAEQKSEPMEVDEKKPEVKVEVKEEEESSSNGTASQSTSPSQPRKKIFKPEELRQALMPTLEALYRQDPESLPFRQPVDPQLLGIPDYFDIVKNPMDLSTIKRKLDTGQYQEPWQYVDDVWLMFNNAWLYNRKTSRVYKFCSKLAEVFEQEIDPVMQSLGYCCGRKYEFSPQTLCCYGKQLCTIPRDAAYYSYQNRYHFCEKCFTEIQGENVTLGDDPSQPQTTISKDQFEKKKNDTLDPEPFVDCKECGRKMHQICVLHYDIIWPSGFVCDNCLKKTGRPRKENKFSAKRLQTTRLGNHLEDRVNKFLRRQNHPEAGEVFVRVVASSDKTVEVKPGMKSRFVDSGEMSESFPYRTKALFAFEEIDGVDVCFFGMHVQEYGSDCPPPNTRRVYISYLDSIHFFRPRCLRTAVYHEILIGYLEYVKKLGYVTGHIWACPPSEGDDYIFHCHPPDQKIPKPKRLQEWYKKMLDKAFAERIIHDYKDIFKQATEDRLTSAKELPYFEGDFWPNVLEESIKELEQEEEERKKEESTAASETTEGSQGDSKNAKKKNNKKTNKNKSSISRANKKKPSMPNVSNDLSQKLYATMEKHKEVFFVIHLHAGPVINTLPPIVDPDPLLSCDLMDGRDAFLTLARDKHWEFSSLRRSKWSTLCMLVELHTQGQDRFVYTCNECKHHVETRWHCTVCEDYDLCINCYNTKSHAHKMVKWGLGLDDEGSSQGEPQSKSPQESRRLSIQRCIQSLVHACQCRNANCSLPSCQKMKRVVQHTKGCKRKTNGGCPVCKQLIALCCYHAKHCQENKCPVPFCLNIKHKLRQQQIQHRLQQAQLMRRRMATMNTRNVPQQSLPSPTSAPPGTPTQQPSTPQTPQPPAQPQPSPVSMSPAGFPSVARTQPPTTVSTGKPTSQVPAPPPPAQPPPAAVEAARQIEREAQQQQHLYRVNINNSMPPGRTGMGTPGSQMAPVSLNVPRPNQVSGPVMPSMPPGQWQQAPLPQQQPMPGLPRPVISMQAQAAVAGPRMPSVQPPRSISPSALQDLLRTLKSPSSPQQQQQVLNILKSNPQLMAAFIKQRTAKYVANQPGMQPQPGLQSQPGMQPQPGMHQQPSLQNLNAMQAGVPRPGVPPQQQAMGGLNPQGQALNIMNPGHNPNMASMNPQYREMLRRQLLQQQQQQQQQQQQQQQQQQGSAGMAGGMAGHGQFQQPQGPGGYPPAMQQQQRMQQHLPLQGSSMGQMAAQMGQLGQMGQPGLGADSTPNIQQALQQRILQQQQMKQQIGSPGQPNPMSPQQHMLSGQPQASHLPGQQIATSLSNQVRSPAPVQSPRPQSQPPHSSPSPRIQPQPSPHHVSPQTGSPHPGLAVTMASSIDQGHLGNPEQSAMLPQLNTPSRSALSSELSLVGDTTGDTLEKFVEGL

[2] = molecular target: Bromodomain-containing protein 4 (Homo sapiens, UniProt O60885); assay: Inhibition of His tagged recombinant BRD4 bromodomain 1 (unknown origin) by TR-FRET assay; outline: as §1
Homo sapiens [3] = species: Homo sapiens; assay: Selectivity ratio of IC50 for His tagged recombinant BRD4 bromodomain 1 (unknown origin) to IC50 for His tagged recombinant CBP (unknown origin)
CREB-binding protein [4] = molecular target: T1, CREB-binding protein; assay: Inhibition of His tagged recombinant CBP (unknown origin) at 50 uM by HTS assay
Outline: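 HTS TR-FRET competition of biotinylated ligand binding to recombinant His-tagged CBP bromodomain (tag thrombin-cleaved after Ni affinity). Highest concentration tested 50 μM. IC50 from 4-parameter Hill fit of normalized inhibition, reported as geometric mean of 2–8 replicates.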
Target sequence in this assay (Q92793 2-2442 limits assumed): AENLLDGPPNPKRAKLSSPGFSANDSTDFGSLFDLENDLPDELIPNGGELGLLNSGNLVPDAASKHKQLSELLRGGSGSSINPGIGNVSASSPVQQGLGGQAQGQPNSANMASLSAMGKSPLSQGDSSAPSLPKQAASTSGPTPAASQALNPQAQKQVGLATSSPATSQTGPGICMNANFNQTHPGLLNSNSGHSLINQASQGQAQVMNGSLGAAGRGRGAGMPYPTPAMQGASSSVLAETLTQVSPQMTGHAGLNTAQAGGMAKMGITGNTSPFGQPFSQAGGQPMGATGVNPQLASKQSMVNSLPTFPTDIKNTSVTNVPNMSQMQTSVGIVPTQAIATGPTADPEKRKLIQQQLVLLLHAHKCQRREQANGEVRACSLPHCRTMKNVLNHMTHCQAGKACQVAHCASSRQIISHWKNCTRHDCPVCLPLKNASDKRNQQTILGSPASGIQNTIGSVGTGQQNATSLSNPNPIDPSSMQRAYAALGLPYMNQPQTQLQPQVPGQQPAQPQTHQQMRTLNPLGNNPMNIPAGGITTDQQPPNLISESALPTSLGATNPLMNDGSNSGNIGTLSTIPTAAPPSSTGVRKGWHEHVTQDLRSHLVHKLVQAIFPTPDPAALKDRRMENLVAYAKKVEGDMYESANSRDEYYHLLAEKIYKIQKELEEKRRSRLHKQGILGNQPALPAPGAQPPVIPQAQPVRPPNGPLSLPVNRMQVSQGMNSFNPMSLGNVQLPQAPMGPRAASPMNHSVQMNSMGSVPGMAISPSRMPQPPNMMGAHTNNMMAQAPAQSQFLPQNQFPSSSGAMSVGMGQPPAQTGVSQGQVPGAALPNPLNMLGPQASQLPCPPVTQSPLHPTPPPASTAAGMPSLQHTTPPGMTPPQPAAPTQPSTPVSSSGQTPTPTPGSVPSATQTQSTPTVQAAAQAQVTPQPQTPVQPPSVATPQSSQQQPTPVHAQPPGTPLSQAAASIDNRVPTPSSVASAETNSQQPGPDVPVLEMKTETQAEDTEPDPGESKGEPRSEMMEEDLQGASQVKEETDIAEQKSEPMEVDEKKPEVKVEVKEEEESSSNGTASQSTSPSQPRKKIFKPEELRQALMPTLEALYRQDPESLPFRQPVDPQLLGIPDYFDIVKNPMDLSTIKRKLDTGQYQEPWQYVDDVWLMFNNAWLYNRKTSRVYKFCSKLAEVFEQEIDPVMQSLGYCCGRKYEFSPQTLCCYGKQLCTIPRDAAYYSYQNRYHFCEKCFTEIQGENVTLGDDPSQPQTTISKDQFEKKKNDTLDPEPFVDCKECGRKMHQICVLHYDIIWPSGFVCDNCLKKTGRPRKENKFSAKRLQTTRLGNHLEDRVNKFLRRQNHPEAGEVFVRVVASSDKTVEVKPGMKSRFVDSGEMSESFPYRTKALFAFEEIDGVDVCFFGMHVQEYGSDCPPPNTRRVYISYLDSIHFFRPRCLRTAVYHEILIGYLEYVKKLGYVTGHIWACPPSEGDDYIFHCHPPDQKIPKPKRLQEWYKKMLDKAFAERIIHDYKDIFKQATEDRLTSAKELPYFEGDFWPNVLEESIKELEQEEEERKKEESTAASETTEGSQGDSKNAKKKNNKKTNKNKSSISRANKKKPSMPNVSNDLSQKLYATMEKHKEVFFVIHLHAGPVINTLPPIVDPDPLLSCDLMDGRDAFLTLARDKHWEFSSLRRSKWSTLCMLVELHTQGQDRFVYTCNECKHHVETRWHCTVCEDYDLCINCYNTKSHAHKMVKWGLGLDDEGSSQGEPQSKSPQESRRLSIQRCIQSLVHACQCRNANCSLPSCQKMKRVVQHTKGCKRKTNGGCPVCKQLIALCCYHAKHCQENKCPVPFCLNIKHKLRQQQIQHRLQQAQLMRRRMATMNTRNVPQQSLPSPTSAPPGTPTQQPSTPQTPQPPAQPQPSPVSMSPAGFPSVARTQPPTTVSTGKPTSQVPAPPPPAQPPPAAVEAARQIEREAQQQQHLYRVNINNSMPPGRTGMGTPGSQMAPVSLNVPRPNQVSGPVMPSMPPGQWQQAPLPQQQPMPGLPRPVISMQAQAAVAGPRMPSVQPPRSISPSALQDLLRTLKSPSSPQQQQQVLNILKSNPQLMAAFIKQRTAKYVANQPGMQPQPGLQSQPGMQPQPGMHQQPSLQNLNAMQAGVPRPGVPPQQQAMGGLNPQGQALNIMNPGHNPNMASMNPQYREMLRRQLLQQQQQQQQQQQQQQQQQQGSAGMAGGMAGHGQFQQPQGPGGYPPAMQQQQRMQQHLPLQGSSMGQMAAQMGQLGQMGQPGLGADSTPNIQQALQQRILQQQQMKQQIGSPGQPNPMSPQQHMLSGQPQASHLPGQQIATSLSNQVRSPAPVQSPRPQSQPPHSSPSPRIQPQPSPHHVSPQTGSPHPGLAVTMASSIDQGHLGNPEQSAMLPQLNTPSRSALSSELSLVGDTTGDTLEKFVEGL

[5] = molecular target: CREB-binding protein/Histone acetyltransferase p300 (Homo sapiens, UniProt Q09472+Q92793); assay: Inhibition of P300/CBP in human MV4-11 cells assessed as reduction in MYC expression after 4 hrs by luminescence based assay; type: cell-based
Outline: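 MV-4-11 cells plated at 10,000 per well in RPMI1640 with 10% FBS and 2 mM L-glutamine. Compounds added in DMSO at a final 0.1% and incubated 4 h at 37 °C before MYC expression read-out; EC50 derived.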

[6] = Intrinsic clearance in human liver microsomes at 1 uM in presence of NADPH by LC-MS/MS analysis; type: ADME, microsome; details: read-out: CLH
[7] = Intrinsic clearance in rat liver microsomes at 1 uM in presence of NADPH by LC-MS/MS analysis; type: ADME, microsome; details: read-out: CLH
[8] = Intrinsic clearance in mouse liver microsomes at 1 uM in presence of NADPH by LC-MS/MS analysis; type: ADME, microsome; details: read-out: CLH
[9] = molecular target: T2, Bromodomain-containing protein 9 (Homo sapiens, UniProt Q9H8M2); assay: Inhibition of His tagged recombinant BRD9 (unknown origin) by TR-FRET assay; outline: as §1
T2 sequence (Q9H8M2 whole entry): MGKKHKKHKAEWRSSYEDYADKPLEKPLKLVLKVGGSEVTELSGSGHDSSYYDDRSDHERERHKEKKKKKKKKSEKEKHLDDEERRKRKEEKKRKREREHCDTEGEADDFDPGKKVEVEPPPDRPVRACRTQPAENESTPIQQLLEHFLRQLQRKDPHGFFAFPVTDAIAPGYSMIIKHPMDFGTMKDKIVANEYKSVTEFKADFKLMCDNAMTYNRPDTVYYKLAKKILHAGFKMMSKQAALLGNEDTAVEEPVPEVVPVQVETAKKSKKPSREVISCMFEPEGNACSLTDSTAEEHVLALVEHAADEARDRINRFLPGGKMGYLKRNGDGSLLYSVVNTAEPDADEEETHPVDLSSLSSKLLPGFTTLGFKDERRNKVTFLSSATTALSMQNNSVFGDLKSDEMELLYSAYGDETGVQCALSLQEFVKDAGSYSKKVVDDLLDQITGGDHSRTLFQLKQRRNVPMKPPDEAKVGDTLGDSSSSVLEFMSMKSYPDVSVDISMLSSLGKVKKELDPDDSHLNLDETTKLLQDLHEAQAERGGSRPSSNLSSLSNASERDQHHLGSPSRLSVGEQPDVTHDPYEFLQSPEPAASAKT

[10] = molecular target: Chromatin remodeling regulator CECR2 (Homo sapiens, UniProt Q9BXF3); assay: Inhibition of His tagged recombinant CECR2 (unknown origin) by TR-FRET assay; outline: as §1
Homo sapiens [11] = species: Homo sapiens; assay: Selectivity ratio of IC50 for His tagged recombinant CBP (unknown origin) to IC50 for His tagged recombinant BRD4 bromodomain 1 (unknown origin)

Row | Structure (SMILES) | pIC50 (CREB-binding protein [1]) | pIC50 [2] | Ratio IC50 (Homo sapiens [3]) | also measured
1 | COC(=O)c1c[nH]c2ccccc12 | 4.00 | < 4.00 | > 1 | inhibition (CREB-binding protein [4]): Active
2 | CC(=O)N1CCc2c(cc(N3CCCc4cc(-c5cnn(C)c5)c(C(F)F)cc43)c(=O)n2C)C1 | – | < 4.70 | > 430 | –
3 | C[C@H]1Nc2c(cccc2N2CCCc3cc(-c4cnn(C)c4)c(C(F)F)cc32)NC1=O | – | < 4.70 | – | –
4 | CNC(=O)Nc1cc(OC)cc(N2CCCc3cc(-c4cnn(C)c4)c(C(F)F)cc32)n1 | – | < 4.70 | > 170 | –
5 | Cn1c(=O)sc2cc(N)ccc21 | < 4.00 | < 4.00 | – | inhibition (CREB-binding protein [4]): Active
6 | CNC(=O)Nc1cc(OC)cc(NC(=O)NS(=O)(=O)c2cc(C)c(CCOC)s2)n1 | 6.57 | < 4.70 | > 74 | –
7 | C[C@@H]1CC(=O)Nc2cccc(-c3ccc4c(c3)c(-c3cnn(C)c3)nn4C)c2N1 | – | – | 370 | –
8 | CCOC(=O)c1cnc2ccc(C(=O)OC)cc2c1Nc1cccc(C(=O)O)c1 | 6.64 | < 4.70 | > 87 | –
9 | CNC(=O)c1cnn2c(C3CCCN3)ccnc12 (stereo not given) | 4.49 | < 4.08 | > 2.6 | –
10 | CNC(=O)c1ccc2nccc(N3CCCc4cc(-c5cnn(C)c5)c(C(F)F)cc43)c2c1 | – | < 4.70 | > 590 | –
11 | CCC(=O)N1CCOc2c(cc(-c3ccc(OC)c(OC)c3)cc2OC[C@H]2CCCN(C)C2)C1 | – | – | 34 | –
12 | CN1C(=O)CCc2ccc(N3CCCc4cc(-c5cnn(C)c5)c(C(F)F)cc43)cc21 | 7.42 | < 4.70 | > 530 | –

More lines, main results first:

Row | pIC50 (CREB-binding protein [1]) | pIC50 [2] | Ratio IC50 (Homo sapiens [3]) | Structure (SMILES) | also measured
13 | 5.85 | < 4.70 | > 14 | CNC(=O)c1cnn2ccc(N3CCCc4cc(-c5cnn(C)c5)c(C(F)F)cc43)nc12 | –
14 | 8.44 | 5.96 | 310 | Cn1cc(-c2cc3c(cc2C(F)F)N(c2cc(N4CCOCC4)c4c(c2)n(C)c(=O)n4C)CCC3)cn1 | EC50 [5]: 0.012 µM; CLint scaled at 1 µM [6]: 15 mL/min/kg; CLint scaled at 1 µM [7]: 23 mL/min/kg; CLint scaled at 1 µM [8]: 48 mL/min/kg
15 | – | 5.41 | 780 | CNC(=O)c1c[nH]c2cnc(N3CCCc4cc(-c5cnn(C)c5)c(C(F)F)cc43)cc12 | EC50 [5]: 0.36 µM; CLint scaled at 1 µM [6]: 6.9 mL/min/kg; CLint scaled at 1 µM [7]: 17 mL/min/kg; CLint scaled at 1 µM [8]: 39 mL/min/kg
16 | – | 4.74 | – | Cn1cc(-c2cc3c(cc2C(F)F)N(c2ccc4sc(=O)n(C)c4c2)CCC3)cn1 | CLint scaled at 1 µM [6]: 17 mL/min/kg; CLint scaled at 1 µM [7]: 39 mL/min/kg; CLint scaled at 1 µM [8]: 71 mL/min/kg
17 | 7.89 | 5.13 | 570 | CNC(=O)N1CCOc2ccc(N3CCCc4cc(-c5cnn(C)c5)c(C(F)F)cc43)cc2C1 | –
18 | – | 4.89 | 22 | COc1cccc2c1N(CCCNC(=O)c1cccc3c1N[C@H](C)C(=O)N3)CCC2 | –
19 | 6.27 | 4.28 | 96 | CC(=O)N1CCc2c(cc(-c3cccc(Cl)c3)c(=O)n2CC2CC2)C1 | –
20 | 7.70 | 5.39 | 210 | Cn1cc(-c2cc3c(cc2C(F)F)N(c2ccc4c(c2)n(C)c(=O)n4C)CCC3)cn1 | EC50 [5]: 1 µM; CLint scaled at 1 µM [6]: 16 mL/min/kg; CLint scaled at 1 µM [7]: 38 mL/min/kg; CLint scaled at 1 µM [8]: 61 mL/min/kg
21 | 6.35 | 5.16 | > 15 | CC(=O)N1CCCc2cc(N3CCCc4cc(-c5cnn(C)c5)c(C(F)F)cc43)ccc21 | –
22 | 8.47 | 5.35 | 1300 | C[C@@H]1CC(=O)Nc2cccc(N3CCCc4cc(-c5cnn(C)c5)c(C(F)F)cc43)c2N1 | pIC50 [9]: < 4.70; pIC50 [10]: < 4.70
23 | 4.64 | 5.28 | 0.23 | Cc1ccc(S(=O)(=O)Nc2ccc3c(c2)CCC(=O)N3C)s1 | Ratio IC50 (Homo sapiens [11]): 4.4
24 | 5.52 | 4.13 | 25 | CCC(=O)N1CCCc2cc(NS(=O)(=O)c3ccc(F)cc3C)ccc21 | –
25 | 8.02 | 4.92 | 1300 | CNC(=O)c1c[nH]c2ccc(N3CCCc4cc(-c5cnn(C)c5)c(C(F)F)cc43)cc12 | EC50 [5]: 2.2 µM; CLint scaled at 1 µM [6]: 13 mL/min/kg; CLint scaled at 1 µM [7]: 20 mL/min/kg; CLint scaled at 1 µM [8]: 47 mL/min/kg
